# This is a sample that favours compounds with a hit; in the whole collection about 4% have one here.
# PHOSPHO1 block: PHOSPHO1 (human) inhibition | recombinant PHOSPHO1, absorbance phosphatase assay | inhibition, % at 13.3 µM | 1.1% of 290,000 active; in the data active means inhibition above about 60%
# hERG rescue: compounds protecting human hERG from proarrhythmic drug block; Q12809; CHO-hERG, FluxOR thallium flux, dofetilide IC70 present; activation (rescue from dofetilide block), less the hit threshold, % at 10 µM; 0.51% of 310,000 active; AID 1511;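 active means activation above the mean of controls blocked by dofetilide plus 5 SD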;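 further: thallium influx through hERG after potassium depolarization seen as dye fluorescence rise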
# KCNK9 block: human KCNK9 channel inhibition; B-score at 10 µM; HEK293 KCNK9, FluxOR thallium flux fluorescence; active compounds read low; 1.2% of 310,000 active; Q9NPC2;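 active means ratio B-score over 3 SD below the library mean, with starting fluorescence within 5 SD of its mean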;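 further: negative B-score means less thallium flux so channel inhibition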
# KCNK3 block: human KCNK3 channel inhibition, primary screen; B-score at 10 µM; O14649; 0.84% of 340,000 active; CHO-KCNK3 thallium flux, FluxOR fluorescence; active compounds read low;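 active means B-score under library mean minus 4 SD, starting fluorescence ratio at most library mean plus 5 SD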;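 further: more negative B-score means stronger inhibition of thallium flux through KCNK3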
# Target sequence (O14649 whole entry, looked up): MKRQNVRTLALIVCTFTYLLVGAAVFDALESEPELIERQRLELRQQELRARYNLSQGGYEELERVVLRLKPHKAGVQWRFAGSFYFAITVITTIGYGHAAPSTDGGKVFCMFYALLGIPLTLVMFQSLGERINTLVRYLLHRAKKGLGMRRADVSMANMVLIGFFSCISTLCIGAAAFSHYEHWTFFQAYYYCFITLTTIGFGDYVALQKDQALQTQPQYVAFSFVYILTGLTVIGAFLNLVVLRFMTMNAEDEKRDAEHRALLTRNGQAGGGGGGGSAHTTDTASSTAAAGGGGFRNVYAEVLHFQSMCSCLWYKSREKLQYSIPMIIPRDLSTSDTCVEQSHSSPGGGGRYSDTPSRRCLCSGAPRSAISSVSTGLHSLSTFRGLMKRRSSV
# KCNQ1 pot: potentiators or activators of human KCNQ1 potassium channel | CHO-K1 KCNQ1, thallium flux FluxOR fluorescence; active compounds read high | B-score at 10 µM | P51787 | AID 2648 | 0.35% of 310,000 active;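 active means fluorescence ratio B-score, a plate-corrected score, at least three library SD, with initial intensity B-score within 5 SD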
#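 Test system: CHO-K1 cells stably expressing KCNQ1 / Medium: assay buffer / Also added: depolarizing K+/Tl+ stimulus, K2SO4 and Tl2SO4 each 12.5 mM in 5x stock / Incubation: 90 min dye loading and 20 min compound exposure, both at room temperature / Signal: thallium influx via FluxOR fluorescence, kinetic imaging / Evaluation: B score of baseline-normalized fluorescence ratio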
# KCNQ1 inh: inhibitors of human KCNQ1 potassium channel; CHO-K1 KCNQ1, FluxOR thallium flux fluorescence; active compounds read high; B-score at 10 µM; P51787; 1.3% of 310,000 active;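 active means compounds whose thallium flux B-score, printed positive for inhibition, exceeds three library SD while starting fluorescence stays within three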;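 further: channel opened by potassium depolarization with thallium stimulus after 20 min compound exposure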
# Numbers without * were called inactive; i = inactive; nt = no result given.
SMILES,PHOSPHO1 block,hERG rescue,KCNK9 block,KCNK3 block,KCNQ1 pot,KCNQ1 inh
COc1ccccc1N(CC(=O)Nc1ccc2c(c1)OCO2)S(=O)(=O)c1ccccc1,92.3*,-16.0,i,i,i,i
CCN1CC=C2C(C#N)=C(N)C(C#N)(C#N)C(c3cc(Cl)ccc3Cl)C2C1 (centres undefined),-6.0,-11.6,i,-10.1*,i,12*
O=C(Nc1ccccc1C(=O)NC(Cc1ccccc1)C(=O)NC1CCCCCC1)c1ccccc1 (centres undefined),48.5,-5.7,i,i,i,6*
Cc1ccccc1C(=O)N1CCC(C(=O)Nc2ccc(F)cc2)CC1,3.7,-16.5,i,i,i,i
CCn1c(CSCc2ccc(F)cc2)nnc1SCC(=O)NCc1ccccc1,64.4*,-7.1,i,i,i,i
Clc1cccc(C2Nc3cccc4cccc(c34)N2)c1Cl,-7.8,-12.0,i,i,i,10*
Cc1ccc(C(=O)CSc2nnc(CNc3ccc(C)cc3C)n2Cc2ccco2)cc1,-16.3,-12.8,i,i,i,i
CC(OC(=O)/C(C#N)=C/c1ccc(N(C)C)cc1)C(=O)N(C)c1ccccc1 (centres undefined),nt,-16.4,i,i,i,8*
COc1cccc2sc(Nc3nnc(-c4ccc(F)cc4)o3)nc12,-46.3,45.6*,i,i,94*,i
COC(=O)c1ccc(CNC(=O)CN(CCC(C)C)S(=O)(=O)c2ccc3c(c2)OCCO3)cc1,3.9,-9.4,i,i,i,i
O=C(C1=NN(c2ccccc2)C2C(=O)N(c3ccc(Cl)cc3)C(=O)C12)c1ccccc1 (centres undefined),11.3,nt,nt,i,nt,nt
Cc1ccc(/C=N/N(Cc2ccccc2)c2ccccc2)o1,27.5,-6.8,-6.8*,i,i,i
CCCCN(C)C1CCN(C(=S)Nc2ccc(OC)cc2)CC1,-25.8,-8.3,i,i,i,i
CCCCNS(=O)(=O)c1ccc2nc(SCC(=O)c3ccc(C#N)cc3)[nH]c2c1,99.0*,-4.0,i,i,i,i
COC(=O)[C@@H](NC(=O)Nc1cccc(OC)c1)C(C)C,60.1*,-6.6,i,i,i,i
CCCC(=O)OCCNc1cc(Sc2nc3ccccc3[nH]2)c2nonc2c1[N+](=O)[O-],-12.3,-29.3,i,i,i,6*
COCCSc1nc(N)c2c3c(sc2n1)CN(C)CC3,49.1,-1.8,i,i,i,i
COc1ccc(C2CC(C)(c3ccc(OC)cc3OC)Nc3ccccc3N2)c(OC)c1 (centres undefined),28.3,-22.8,i,i,i,6*
COc1ccc(N(Cc2ccccc2)C(=O)c2ccccc2[N+](=O)[O-])cc1,-38.4,-12.7,i,i,i,i
O=S(=O)(NCCC1=CCCCC1)c1ccccc1Br,nt,nt,nt,i,nt,nt
Cc1cccc(/C=N/NC(=O)C(C)Nc2cccc3ccccc23)n1 (centres undefined),80.3*,-3.1,i,i,i,i
CCOc1ccc2[nH]c(=O)c(CN(Cc3ccco3)C(CC)c3nnnn3Cc3ccccc3)cc2c1 (centres undefined),0.5,-7.8,i,i,i,8*
CC1c2nc3ccccc3n2C(CC(=O)NCc2ccccn2)C(=O)N1Cc1ccccc1 (centres undefined),2.9,-8.4,i,i,i,i
CCC(c1nnnn1C(C)(C)C)N(Cc1ccco1)Cc1cc2cccc(C)c2[nH]c1=O (centres undefined),7.1,-5.4,i,i,i,i
O=C(ONc1ccc(N=NC(=O)c2ccccc2O)cc1)c1ccccc1,83.1*,-11.9,i,i,i,i
SMILES,PHOSPHO1 block,hERG rescue,KCNK9 block,KCNK3 block,KCNQ1 pot,KCNQ1 inh
O=C1C(Cl)=C(N2CCC(C(=O)O)CC2)C(=O)c2ccccc21,32.8,-19.5,i,i,i,6*
S=c1[nH]nc(-c2ccccn2)n1/N=C/c1cccc2ccccc12,78.5*,-2.1,i,i,i,i
O=C(COc1ccc2c3c(c(=O)oc2c1)CCC3)NCCCN1CCOCC1,61.6*,-6.0,i,i,i,i
CN(Cc1ccccc1)CC1CCCN(CCc2ccccc2F)C1 (centres undefined),29.1,-1.3,i,i,i,i
Cc1ccc(C(=O)Cn2nnc3ccccc32)cc1[N+](=O)[O-],23.7,-1.1,i,i,i,i
Cc1ccc(OCCn2cc(/C=C/C(=O)O)c3ccccc32)cc1,22.9,-8.6,i,i,i,i
Cc1ccc(C)c(NC(=S)N=Nc2c(O)n(C)c3ccc(S(=O)(=O)N4CCOCC4)cc23)c1,-5.8,-4.5,i,i,i,i
Cc1ccc(C)c(Oc2cc(NC(=O)CCCn3nc(C)c([N+](=O)[O-])c3C)cc([N+](=O)[O-])c2)c1,3.0,-0.7,-7.74*,i,i,i
Cn1c(CNC(=O)CCNC(=O)c2cccc(F)c2)cc(=O)n(C)c1=O,23.5,-9.8,i,i,i,i
Cc1ccc(NS(=O)(=O)c2cc([N+](=O)[O-])ccc2NNC(=S)Nc2cc(C)ccc2C)c(C)c1,-0.5,-11.8,i,i,i,6*
C=COCCNC(=S)Nc1ccccc1,32.4,-0.3,i,i,i,i
CC(C)=CCc1c(O)cc2c(=O)c3ccc(O)cc3oc2c1O,nt,-11.4,-12*,i,i,i
CCn1c(NN)nc2sc3c(c2c1=O)CCC3,86.5*,nt,nt,i,nt,nt
Cc1ccc(CN(C(=O)C(F)(F)F)C(C(=O)NC2CCCCC2)c2ccco2)cc1 (centres undefined),-4.7,-4.7,i,i,i,i
COc1ccccc1NC(=O)C(=O)NNC(=O)COc1ccc2ccccc2c1,28.0,55.6*,i,i,84*,i
CCOc1ccc(CCNC(=O)c2ccc(CNS(=O)(=O)c3ccccc3)cc2)cc1OCC,2.6,1.2,i,i,i,i
Cc1cc(C)cc(-n2ncc3c2CCCC3NC(=O)c2cc(C)n(C)n2)c1 (centres undefined),-0.1,-12.7,i,i,i,i
COc1ccc(N=C/C=C2/C=C(c3ccccc3)OC(C)(C)O2)cc1,49.9,-27.4,i,i,i,i
c1csc(-c2nc3c4ccccc4c4ccccc4c3[nH]2)c1,-3.5,-6.3,i,-10*,i,i
COC(=O)c1ccc(NC(=O)CN2CCN(c3ccccc3)CC2)cc1,18.3,-1.9,i,i,i,i
CCCCCn1nc(C(=O)OCC(=O)c2c(N)n(C)c(=O)n(C)c2=O)c2ccccc2c1=O,12.5,-13.6,i,i,i,i
CCCCCCCCCC(=O)O,nt,nt,nt,i,nt,nt
Cc1ccnc(SCC(=O)N2CCN(C(c3ccccc3)c3ccccc3)CC2)n1,2.7,-15.8,i,i,i,i
CC(C)(C)C1CCc2c(sc(N)c2C(N)=O)C1 (centres undefined),83.3*,-3.6,i,i,i,i
O=C1/C(=C\c2ccc(-c3ccccc3Cl)o2)SC(=S)N1CC1CCCO1 (centres undefined),81.3*,-1.4,i,i,i,i
CC1Sc2ccc(S(=O)(=O)CCC(=O)N(C)Cc3ccccc3)cc2NC1=O (centres undefined),10.3,-9.8,i,i,i,i
